{"data": "Published values from different studies", "target": "Mitogen-activated protein kinase kinase kinase 14 (MAP3K14, Homo sapiens, UniProt Q99558)", "note": "Each line is one published result; the experiments were not run side by side."}
{"Structure (SMILES)": "Cc1cnc(Nc2ccc(C(=O)N3CCC(N4CCCC4)CC3)cc2)nc1-c1cc2ccccc2s1", "assay": "binding, competition with immobilised ligand", "setting": "1 µM", "remaining binding [%]": 100}
{"Structure (SMILES)": "COc1ccnn2ncc(-c3ccnc(N(C)C)n3)c12", "assay": "binding", "setting": "1 µM", "remaining binding [%]": 78}
{"Structure (SMILES)": "O=C(NCCCN1CCOCC1)c1ccc(Nc2nccc(-c3cc4ccccc4s3)n2)cc1", "assay": "binding, competition with immobilised ligand", "setting": "1 µM", "remaining binding [%]": 87}
{"Structure (SMILES)": "COc1cnc(Nc2cccc(S(N)(=O)=O)c2)nc1N1CCN(c2ccccc2)C(=O)C1", "assay": "binding, competition with immobilised ligand", "setting": "1 µM", "remaining binding [%]": 89}
{"Structure (SMILES)": "O=C(NS(=O)(=O)c1ccc(NCC2CCOCC2)c([N+](=O)[O-])c1)c1ccc(N2CCN(Cc3ccc(C(F)(F)F)cc3-c3ccc(Cl)cc3)CC2)cc1Oc1cnc2[nH]ccc2c1", "assay": "cell-free assay, competition with immobilised ligand", "setting": "1 µM", "remaining binding [%]": 65}
{"Structure (SMILES)": "O=C(Nc1c[nH]nc1C(=O)NC1CCNCC1)c1cc(F)cc(F)c1", "assay": "binding, competition with immobilised ligand", "setting": "1 µM", "remaining binding [%]": 100}
{"Structure (SMILES)": "COc1ncc2cc3ccccc3nc2c1C#N", "assay": "cell-free assay, competition with immobilised ligand", "setting": "5 µM", "remaining binding [%]": 76}
{"Structure (SMILES)": "CCCCN(CCCC)C(=O)CN1C[C@@H](c2cc(OC)c3c(c2)OCO3)[C@H](C(=O)O)[C@H]1CC(C)(C)CCC", "assay": "cell-free assay, competition with immobilised ligand", "setting": "1 µM", "remaining binding [%]": 100}
{"Structure (SMILES)": "F[C@@H]1CCN(c2nccc(-c3cnn4ncccc34)n2)C1", "assay": "binding", "setting": "1 µM", "remaining binding [%]": 100}
{"Structure (SMILES)": "CC(=O)N1CCC(c2ccc(C(=O)NC(=N)N)cc2C(F)(F)F)CC1", "assay": "cell-free assay, competition with immobilised ligand", "setting": "1 µM", "remaining binding [%]": 100}
{"Structure (SMILES)": "O=C(c1ccc(Nc2ncc(Cl)c(-c3ccc(Cl)s3)n2)cc1)N1CCC(N2CCCC2)CC1", "assay": "binding, competition with immobilised ligand", "setting": "1 µM", "remaining binding [%]": 22}
{"Structure (SMILES)": "c1cncc(-c2cccc(Nc3nccc(NC4CCCCC4)n3)c2)c1", "assay": "binding, competition with immobilised ligand", "setting": "10 µM", "remaining binding [%]": 96}
{"Structure (SMILES)": "c1cnn2ncc(-c3ccnc(N4CCC45COC5)n3)c2c1", "assay": "binding, competition with immobilised ligand", "setting": "1 µM", "remaining binding [%]": 44}
{"Structure (SMILES)": "Cc1noc([C@H]2C[C@@H](c3ccc(C(F)(F)F)cc3)CN(C(=O)N3CCS(=O)(=O)C3)C2)n1", "assay": "cell-free assay, competition with immobilised ligand", "setting": "1 µM", "remaining binding [%]": 91}
{"Structure (SMILES)": "CN(C)c1nccc(-c2cnn3ncccc23)n1", "assay": "binding, competition with immobilised ligand", "setting": "1 µM", "remaining binding [%]": 74}
{"Structure (SMILES)": "CN1CCN(c2cnc3c(C4CCN(C(=O)c5ccc(OC(F)(F)F)cc5N)CC4)ncnc3c2)CC1", "assay": "cell-free assay, competition with immobilised ligand", "setting": "1 µM", "remaining binding [%]": 100}
{"Structure (SMILES)": "N[C@H]1CCN(c2nccc(-c3cnn4ncccc34)n2)C1", "assay": "binding, competition with immobilised ligand", "setting": "1 µM", "remaining binding [%]": 100}
{"Structure (SMILES)": "C[C@@H](c1ccc(-n2cnc3c(N)ncnc32)cc1)N1CCc2nn(C)c(Cc3ccccc3)c2C1=O", "assay": "binding, competition with immobilised ligand", "setting": "0.1 µM", "remaining binding [%]": 100}
{"Structure (SMILES)": "CC1CCCN1c1nccc(-c2cnn3ncccc23)n1 (centres unmarked)", "assay": "binding, competition with immobilised ligand", "setting": "1 µM", "remaining binding [%]": 100}
{"Structure (SMILES)": "Nc1cnc(N2CCc3cc(S(=O)(=O)Nc4c(F)cc(Cl)cc4F)cc(N4CCCC4=O)c32)nc1", "assay": "cell-free assay, competition with immobilised ligand", "setting": "1 µM", "remaining binding [%]": 75}
